Assay outcomes from PubChem.
In the library only some 3.7% were active in any assay of this set; here they are far more common.
hERG protect = hERG (human) protection from proarrhythmic block. 310,000 tested, 0.51% active. CHO-hERG, FluxOR thallium flux, dofetilide IC70 present. Q12809. activation (rescue from dofetilide block), less the hit threshold, % at 10 µM. AID 1511;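 active = activation above the mean of controls blocked by dofetilide plus 5 SD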;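 note: thallium influx through hERG after potassium depolarization seen as dye fluorescence rise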
KCNQ1 inh = blocks the human KCNQ1 potassium channel; CHO-K1 KCNQ1, FluxOR thallium flux fluorescence; stronger effect = higher value; B-score at 10 µM; AID 2642; 310,000 tested, 1.3% active;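 active = compounds whose thallium flux B-score, printed positive for inhibition, exceeds three library SD while starting fluorescence stays within three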;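 note: channel opened by potassium depolarization with thallium stimulus after 20 min compound exposure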
KCNK3 inh = human KCNK3 channel inhibition, primary screen | O14649 | B-score at 10 µM | 340,000 tested, 0.84% active | CHO-KCNK3 thallium flux, FluxOR fluorescence; stronger effect = lower value;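 active = B-score under library mean minus 4 SD, starting fluorescence ratio at most library mean plus 5 SD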;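 note: more negative B-score means stronger inhibition of thallium flux through KCNK3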
KCNQ1 act = human KCNQ1 channel potentiation or activation; CHO-K1 KCNQ1, thallium flux FluxOR fluorescence; stronger effect = higher value; B-score at 10 µM; 310,000 tested, 0.35% active; AID 2648;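 active = fluorescence ratio B-score, a plate-corrected score, at least three library SD, with initial intensity B-score within 5 SD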
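Doses: Single concentration per compound, DMSO matched to controls | Test system: KCNQ1-transfected CHO-K1 cells | Timing: 90 min dye loading and 20 min compound exposure, both at room temperature | Measured by: Kinetic FluxOR thallium fluorescence, 10-s 1-Hz baseline, 110-s post-stimulus read | Medium: Assay buffer with matched DMSO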
Kir21 block = Kir2.1 (mouse) channel inhibition; P35561; HEK293-Kir2.1, FluxOR thallium flux fluorescence; stronger effect = lower value; B-score at 10 µM; 310,000 tested, 0.85% active; AID 1672;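 active = fluorescence ratio B-score at or below minus 3 SD of library scores, with starting-brightness B-score within 2 SD, cut at about -4.2 in these data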;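 note: channel flux triggered by added potassium and thallium sulfate stimulus; B-score of peak minus minimum fluorescence over baseline after thallium stimulus; more negative B-score means stronger Kir2.1 block with less thallium influx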
KCNK9 inh-1 = inhibitors of human KCNK9 two-pore domain potassium channel; Q9NPC2; HEK293 KCNK9, FluxOR thallium flux fluorescence; stronger effect = lower value; B-score at 10 µM; 310,000 tested, 1.2% active;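 active = ratio B-score over 3 SD below the library mean, with starting fluorescence within 5 SD of its mean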;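 note: negative B-score means less thallium flux so channel inhibition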
hERG ctr = counter-screen for Kir2.1 inhibitors: effect on human hERG; shares compounds with Kir21 block; hERG-expressing cells, thallium flux; inhibition, % at 10 µM; 320 tested, 20% active;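 note: host cells are CHO cells stably expressing hERG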
KCNK9 inh-2 = tests whether Kir2.1 inhibitors also affect human KCNK9. shares compounds with Kir21 block. KCNK9-expressing cells, ion flux inhibition. inhibition, % at 10 µM. 320 tested, 5% active. AID 2329
Kir21 ephys inh = blocks mouse Kir2.1 current in automated electrophysiology | shares compounds with Kir21 block | Kir2.1 cells, automated patch-clamp current inhibition | inhibition, % at 25 µM | 320 tested, 71% active
Active calls of the source: *; i = inactive; x = not tested or not shown. Unless noted, the rule behind the calls is not given here.

SMILES	hERG protect	KCNQ1 inh	KCNK3 inh	KCNQ1 act	Kir21 block	KCNK9 inh-1	hERG ctr	KCNK9 inh-2	Kir21 ephys inh
COc1ccc(S(=O)(=O)N2CCN(c3ccc(C)cc3C)CC2)cc1OC	-8	i	i	i	-0.78	i	x	x	x
CCNCc1cc(Cl)c(OCc2ccccc2)c(OCC)c1	-9	i	i	i	-7*	i	i	i	47%*
COc1ccc(C)cc1NC(=O)C(OC(=O)Cn1cnc2c1c(=O)n(C)c(=O)n2C)c1ccccc1 (centres undefined)	-15	i	i	i	1.6	i	x	x	x
O=C(/C=C/c1ccc([N+](=O)[O-])cc1)/C=C/c1ccco1	-5	8*	i	i	-5.8*	i	x	x	x
CC(C)N(Cc1ccccc1)S(=O)(=O)c1ccc(Cl)nc1	-15	i	i	i	-6.9*	i	i	i	33%*
CN(C)C(=N)c1n[nH]nc1SCc1ccc(Cl)c(Cl)c1	-11	i	i	i	0.69	i	x	x	x
O=C(CC1C[C@H](C(=O)N2CCOCC2)[C@@]2(CCC3CCCC3)c3[nH]c4ccccc4c3CCN2C1=O)NCCCn1ccnc1 (some centres undefined)	x	x	i	x	x	x	x	x	x
Cc1ccc(Nc2cc(C)nc3c(C)cccc23)cc1	-6	i	i	i	-8.7*	i	i	i	61%*
COc1ccc(C(=O)Nc2cc(C)nn2-c2ccc(F)cc2)cc1	-8	i	i	i	0.95	i	x	x	x
COc1cccc(OC)c1OCCOc1ccccc1OC(C)C	-8	i	i	i	-11*	i	i	i	42%*
O=c1cc(O)nc(-c2ccc(Cl)cc2)s1	-6	i	i	i	-0.49	i	x	x	x
CC(C)(C)c1cc(Cl)ccc1OCCOCCN1CCCC1	-8	i	i	i	-9.6*	i	58%*	i	9.2%*
O=C(Oc1ccc(C(=S)N2CCOCC2)cc1)c1ccccc1F	-13	i	i	i	-7.6*	i	i	i	i
O=[N+]([O-])c1ccc(NCc2ccc(Cl)cc2)nc1	-8	i	i	i	1.9	i	x	x	x
Cc1ccc(NC(=O)c2ccc3c(c2)CCN3S(C)(=O)=O)c(C)c1	5.3*	i	i	i	-0.6	i	x	x	x
CCOC(=O)CCNCc1ccc(OC)c(OC)c1	-9	i	i	i	-0.12	i	x	x	x
CC(=O)Nc1ccc(S(=O)(=O)N2CCN(c3cc(C)nc4ccccc34)CC2)cc1	-6	i	i	i	3	i	x	x	x
CCN1CCN(c2nnc(-c3ccccc3)c3ccccc23)CC1	-3	i	i	i	0.14	i	x	x	x
Cc1cc(C)c2nc(N(CCCN(C)C)C(=O)c3ccc4c(c3)OCCO4)sc2c1	-14	i	i	i	-6.4*	i	66%*	i	i
Cc1ccc(S(=O)(=O)c2c(C)nn(C(C)(C)C)c2OC(=O)c2cccs2)cc1	-4	6*	i	i	-0.3	i	x	x	x
Cc1cc(C)c(C)c(S(=O)(=O)NCC(=O)Nc2ccccc2F)c1C	-7	i	i	i	-6.9*	i	i	i	i
CC1CC(C)(C)NC(=S)N1CC(=O)NCc1ccc2c(c1)OCO2 (centres undefined)	1	i	i	i	0.64	i	x	x	x
Cc1ccc([N+](=O)[O-])cc1S(=O)(=O)NCC1COc2ccccc2O1 (centres undefined)	-10	i	i	i	-6.4*	i	i	36%*	11%*
O=C(N/C(=C\c1ccccc1)C(=O)N1CCCCC1)c1ccc(Br)o1	-8	i	i	i	-1.2	i	x	x	x
O=C1OC(c2ccccc2)=C/C1=C/N1CCCCC1	-7	i	i	i	-0.23	i	x	x	x
SMILES	hERG protect	KCNQ1 inh	KCNK3 inh	KCNQ1 act	Kir21 block	KCNK9 inh-1	hERG ctr	KCNK9 inh-2	Kir21 ephys inh
NS(=O)(=O)c1ccc(CCNC(=O)CSc2ccc([N+](=O)[O-])cc2)cc1	-9	i	i	i	-0.01	i	x	x	x
CCOC(=O)c1cc(-c2ccc(C)cc2)n(CCC(=O)N2CCN(c3ccccn3)CC2)c1C	-5	i	i	i	0.51	i	x	x	x
COc1ccccc1-n1c(-c2ccccc2)c[nH]c1=S	-12	i	i	i	-0.71	i	x	x	x
c1ccc(-c2cc3ccccc3[nH]2)cc1	-11	i	i	i	2	i	x	x	x
Cc1cc(-c2nnc(CCC(=O)N(C)Cc3cccc4ccccc34)o2)no1	-24	i	i	i	1.4	i	x	x	x
CCOc1nc(C)cc(C)c1S(=O)(=O)c1ccc(Cl)cc1	-14	i	i	i	-6.4*	i	i	i	i
O=C(NCCCN1CCOCC1)c1ccc(CSc2ccc(Cl)cc2)cc1	-13	i	i	i	-7.8*	i	46%*	i	21%*
CCOc1ccc(-n2cc(-c3ccccc3)c3c(=O)[nH]cnc32)cc1	-9	i	i	i	1.7	i	x	x	x
CC(=O)OC1=C(C#N)Cn2ccc3cccc1c32	-5	i	x	i	-6.7*	i	i	i	i
COc1ccc(CN2CCNC(=O)C2CC(=O)N(C)CC2CCOCC2)cc1C (centres undefined)	-5	i	i	i	-1	i	x	x	x
CC1CCN(Cc2c(C(=O)N/N=C/c3ccc(C(C)C)cc3)nnn2-c2nonc2N)CC1	-13	i	i	i	0.19	i	x	x	x
CN(C)c1ccc(C(c2nnnn2CCOC(=O)Nc2ccc(Cl)cc2)N2CCOCC2)cc1 (centres undefined)	-9	i	i	i	-0.37	i	x	x	x
CCN1C(=O)c2cccc3c(S(=O)(=O)N(C(C)=O)c4ccc(OC(C)=O)cc4)ccc1c23	x	x	i	x	x	x	x	x	x
CN(C)CC1CCCCC1C1(O)c2ccccc2CSc2sccc21 (centres undefined)	-3	i	i	i	-5.7*	i	i	i	i
CCCCCCSC1=C(C#N)C(c2ccc(C)o2)CC(=O)N1 (centres undefined)	-4	i	i	i	-6*	i	i	i	i
CCC(C)NCCOCCOc1ccccc1-c1ccccc1 (centres undefined)	-14	i	i	i	-6.2*	i	i	i	35%*
